The values below come from ChEMBL document CHEMBL1938298, “Synthesis and characterization of [¹²⁵I]2-iodo N-[(S)-{(S)-1-methylpiperidin-2-yl}(phenyl)methyl]3-trifluoromethyl-benzamide as novel imaging probe for glycine transporter 1” (Bioorg Med Chem, 2011).

For orientation: IC50 means the concentration at which inhibition is half-maximal.

The target of data set [1] is T1, Sodium- and chloride-dependent glycine transporter 1 (Rattus norvegicus) (UniProt P28572).
T1 sequence (whole entry): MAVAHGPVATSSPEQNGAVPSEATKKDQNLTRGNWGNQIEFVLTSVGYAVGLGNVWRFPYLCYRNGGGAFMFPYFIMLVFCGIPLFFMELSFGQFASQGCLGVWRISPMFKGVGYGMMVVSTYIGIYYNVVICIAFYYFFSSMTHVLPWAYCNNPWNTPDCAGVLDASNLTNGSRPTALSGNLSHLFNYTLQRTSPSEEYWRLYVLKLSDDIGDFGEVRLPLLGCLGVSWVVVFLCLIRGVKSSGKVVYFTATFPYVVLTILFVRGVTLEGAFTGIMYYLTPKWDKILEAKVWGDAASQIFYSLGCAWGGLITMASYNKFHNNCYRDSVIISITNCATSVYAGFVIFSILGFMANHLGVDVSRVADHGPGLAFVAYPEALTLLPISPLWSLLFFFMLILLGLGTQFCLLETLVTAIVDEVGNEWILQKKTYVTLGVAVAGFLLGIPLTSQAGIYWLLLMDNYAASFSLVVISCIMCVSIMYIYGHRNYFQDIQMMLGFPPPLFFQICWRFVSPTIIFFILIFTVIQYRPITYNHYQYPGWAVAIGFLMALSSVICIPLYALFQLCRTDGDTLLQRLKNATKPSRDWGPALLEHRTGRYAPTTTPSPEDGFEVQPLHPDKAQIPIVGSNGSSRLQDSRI
Kind of data set: Binding affinity to GlyT1 in rat brain midbrain at 0.03 to 0.04 nM preincubated for 20 mins in binding buffer before compound addition measured after 30 mins by autoradiography in presence of GlyT1 inhibitor N-Me-SSR504734 relative to control. The format is tissue-based. The settings on record: tested as the 125I-labelled form.

The subject of data set [2] is Mus musculus. In words: In vivo binding affinity to GlyT1 in ddY mouse brain thalamus at 33.3 kBq, iv after 60 mins in presence of SSR504734 2 mg/kg, iv administered 15 mins prior to compound administration relative to control. In kind it is functional, organism-based. Also noted: dose 2 mg/kg. The note with it: tested as the 125I-labelled form.
In data set [3] the target is T1, Sodium- and chloride-dependent glycine transporter 1 (Rattus norvegicus). Kind of data set: Binding affinity to GlyT1 in rat brain thalamus at 0.03 to 0.04 nM preincubated for 20 mins in binding buffer before compound addition measured after 30 mins by autoradiography in presence of 0.01 mM NMDA receptor glycine site antagonist L-701,324 relative to control. The format is tissue-based. The settings on record: tested as the 125I-labelled form.

Data set [4] concerns the target T2, Sodium- and chloride-dependent glycine transporter 1 (Homo sapiens, UniProt P48067).
T2 sequence (P48067 whole entry): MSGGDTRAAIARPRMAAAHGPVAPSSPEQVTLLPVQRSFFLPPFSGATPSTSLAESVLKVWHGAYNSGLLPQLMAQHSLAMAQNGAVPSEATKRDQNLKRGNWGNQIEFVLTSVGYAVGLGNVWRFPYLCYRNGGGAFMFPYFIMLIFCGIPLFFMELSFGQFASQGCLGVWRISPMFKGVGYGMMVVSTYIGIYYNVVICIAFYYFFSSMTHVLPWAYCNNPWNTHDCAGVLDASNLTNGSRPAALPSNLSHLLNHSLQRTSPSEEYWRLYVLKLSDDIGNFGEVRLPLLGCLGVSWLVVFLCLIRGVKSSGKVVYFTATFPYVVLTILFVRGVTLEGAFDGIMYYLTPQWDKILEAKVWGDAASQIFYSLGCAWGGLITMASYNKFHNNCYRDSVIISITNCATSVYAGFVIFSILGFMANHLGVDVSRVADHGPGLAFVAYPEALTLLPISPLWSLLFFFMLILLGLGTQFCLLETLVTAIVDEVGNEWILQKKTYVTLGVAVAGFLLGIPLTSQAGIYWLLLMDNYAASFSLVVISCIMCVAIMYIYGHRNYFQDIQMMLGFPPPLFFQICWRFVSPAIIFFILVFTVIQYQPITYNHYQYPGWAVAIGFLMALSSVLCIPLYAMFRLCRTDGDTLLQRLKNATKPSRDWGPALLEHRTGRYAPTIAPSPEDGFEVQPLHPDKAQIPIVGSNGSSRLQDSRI
In words: Inhibition of GlyT1 in human JAR cells assessed as inhibition of [3H]glycine uptake preincubated for 1 mins measured after 2 hrs by liquid scintillation counting. The format is cell-based. The method in brief:
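[3H]glycine (final 10 µM) was added for 2 h at room temperature; nonspecific uptake was defined with 10 mM glycine. Cells were lysed in NaOH and counted by liquid scintillation. IC50 values are from at least three measurements, mean ± SEM.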

For data set [5], the target named is T1, Sodium- and chloride-dependent glycine transporter 1 (Rattus norvegicus). Kind of data set: Binding affinity to GlyT1 in rat brain cerebellum at 0.03 to 0.04 nM preincubated for 20 mins in binding buffer before compound addition measured after 30 mins by autoradiography in presence of 10 mM GlyT1 substrate glycine relative to control. In kind it is tissue-based. The settings on record: tested as the 125I-labelled form. Put shortly: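 Rat brain sagittal sections (20 µm) preincubated 20 min at 25 °C in Tris-HCl buffer pH 7.5 (NaCl, KCl, MgCl2, CaCl2), then 30 min at 25 °C with [125I] tracer (100 kBq, 0.03–0.04 nM) plus competitor (10 µM; glycine 1 or 10 mM). Cold washes, imaging plate 3 days, ROI PSL minus background per mm². % control from ≥triplicate slices, three rats.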

Data set [6] addresses T3, Sodium- and chloride-dependent glycine transporter 1 (Homo sapiens) (UniProt P48067).
T3 sequence (whole entry): T2 sequence (P48067 whole entry)
Kind of data set: Ratio of compound IC50 to ALX5407 IC50 for human GlyT1.

In data set [7] the target is T1, Sodium- and chloride-dependent glycine transporter 1 (Rattus norvegicus). In words: Binding affinity to GlyT1 in rat brain thalamus at 0.03 to 0.04 nM preincubated for 20 mins in binding buffer before compound addition measured after 30 mins by autoradiography in presence of 10 mM GlyT1 substrate glycine relative to control. The format is tissue-based. The note with it: tested as the 125I-labelled form.

Data set [8] shares this target. In words: Binding affinity to GlyT1 in rat brain striatum at 0.03 to 0.04 nM preincubated for 20 mins in binding buffer before compound addition measured after 30 mins by autoradiography relative to control. The format is tissue-based. The settings on record: tested as the 125I-labelled form.
The test system of data set [9] is Mus musculus. In words: In vivo binding affinity to GlyT1 in ddY mouse brain midbrain at 33.3 kBq, iv after 60 mins in presence of nonradioactive compound 2 mg/kg, iv administered 15 mins prior to compound administration relative to control. In kind it is functional.
For data set [10], the system named is Mus musculus. In words: In vivo binding affinity to GlyT1 in ddY mouse brain thalamus at 33.3 kBq, iv after 30 mins in presence of nonradioactive compound 2 mg/kg, iv administered 15 mins prior to compound administration relative to control. The format is functional.
The test system of the next data set is Stomach. Kind of data set: Drug uptake in ddY mouse stomach at 11.1 kBq, iv after 5 min by gamma counting. The format is ADME, organism-based. The settings on record: in vivo. Put shortly: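 Male ddY mice (6 weeks, 30–35 g) were given about 11.1 kBq of [125I]tracer in 0.1 mL i.v. via the tail vein. At each time point the animals were killed and organs dissected, weighed and gamma-counted. Uptake is expressed as % injected dose per gram of tissue, mean ± SD, n = 5–6.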

The next data set has as its system Intestine. In words: Drug uptake in ddY mouse intestine at 11.1 kBq, iv after 5 min by gamma counting. The note with it: in vivo. In kind it is ADME, organism-based. The method in brief: (§1)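 Male ddY mice (6 weeks, 30–35 g) received about 11.1 kBq [125I]tracer in 0.1 mL i.v. via tail vein. Killed at set times, organs dissected and weighed, radioactivity gamma counted. Reported as % injected dose/g tissue, mean ± SD, n = 5–6.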

A further data set deals with Blood. Kind of data set: Drug uptake in ddY mouse blood at 11.1 kBq, iv after 15 min by gamma counting. In kind it is ADME, organism-based. The note with it: in vivo. Put shortly:
as §1

Activity calls are given as the source filed them. No cut-off for these calls is given here.

With `CN1CCCC[C@H]1[C@@H](NC(=O)c1cccc(C(F)(F)F)c1I)c1ccccc1`, the Activity in data set [1] worked out at 25.3%; in [3], 87.1%; in [5], 44.9%; in data set [7], 52.7%. Moreover, the result (in the data set on Mus musculus [2]; in [8]) was inactive. The IC50 in data set [4] is 2.35 nM. Besides, the Ratio IC50 in [6] was 6.
As for `CN1CCCC[C@H]1[C@@H](NC(=O)c1cccc(C(F)(F)F)c1[125I])c1ccccc1`, the figures for the Activity with Mus musculus [9] and in the data set on Mus musculus [10] were 51% and 45%, respectively. For the same compound, the figures for the Drug uptake in the data set on Stomach, in the data set on Intestine and with Blood were 3.3 % ID/g, 2.47 % ID/g and 0.69 % ID/g, respectively.
